# Assay results published in ChEMBL document CHEMBL3864121, “Development of ebsulfur analogues as potent antibacterials against methicillin-resistant Staphylococcus aureus” (Bioorg Med Chem, 2016).
# Activity calls are given as the source filed them. The rule behind the calls is not given here.
# Key:
# Format in all cases: functional
# Staphylococcus aureus [1] = experiment: Antibacterial activity against methicillin-resistant Staphylococcus aureus C14 measured after overnight incubation by broth double-dilution method
# Method in brief: (§1)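 MIC by broth double-dilution in liquid Mueller-Hinton medium. Values are reported in µg/mL.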
# Staphylococcus aureus [2] = experiment: Antibacterial activity against methicillin-resistant Staphylococcus aureus G12 measured after overnight incubation by broth double-dilution method; method in brief: as §1
# Staphylococcus aureus [3] = experiment: Antibacterial activity against methicillin-resistant Staphylococcus aureus BRS3 measured after overnight incubation by broth double-dilution method; method in brief: as §1
# Staphylococcus aureus [4] = experiment: Antibacterial activity against methicillin-resistant Staphylococcus aureus S17 measured after overnight incubation by broth double-dilution method; method in brief: as §1
# Staphylococcus aureus [5] = experiment: Antibacterial activity against methicillin-resistant Staphylococcus aureus C2 measured after overnight incubation by broth double-dilution method; method in brief: as §1
# Pseudomonas aeruginosa = experiment: Antibacterial activity against Pseudomonas aeruginosa ATCC 27853 measured after overnight incubation by broth double-dilution method
# Method in brief: (§2)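 MIC by broth double-dilution in Mueller-Hinton medium. Re-testing at the time-kill inoculum used 1×10^6 CFU/mL.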
# Enterobacter cloacae = experiment: Antibacterial activity against Enterobacter cloacae ATCC 13047 measured after overnight incubation by broth double-dilution method; settings: subsp. cloacae ATCC 13047; method in brief: as §1
# Staphylococcus aureus [6] = experiment: Antibacterial activity against methicillin-resistant Staphylococcus aureus 1 measured after overnight incubation by broth double-dilution method; method in brief: as §1
# Staphylococcus aureus [7] = experiment: Antibacterial activity against methicillin-resistant Staphylococcus aureus NRS51 measured after overnight incubation by broth double-dilution method; method in brief: as §1
# Staphylococcus aureus [8] = experiment: Antibacterial activity against methicillin-resistant Staphylococcus aureus ATCC 33591 measured after overnight incubation by broth double-dilution method; method in brief: as §1
# Staphylococcus aureus [9] = experiment: Antibacterial activity against methicillin-sensitive Staphylococcus aureus ATCC 29213 measured after overnight incubation by broth double-dilution method; method in brief: as §1
# Staphylococcus aureus [10] = experiment: Antibacterial activity against methicillin-resistant Staphylococcus aureus NRS4 measured after overnight incubation by broth double-dilution method; method in brief: as §1
# Staphylococcus aureus [11] = experiment: Antibacterial activity against methicillin-sensitive Staphylococcus aureus ATCC 6538 measured after overnight incubation by broth double-dilution method; method in brief: as §1
# Staphylococcus aureus [12] = experiment: Bacteriostatic activity against methicillin-resistant Staphylococcus aureus S22 at MIC measured up to 3 to 6 hrs by time kill analysis
# Escherichia coli = experiment: Antibacterial activity against Escherichia coli MC1061 measured after overnight incubation by broth double-dilution method; method in brief: as §1
# Staphylococcus aureus [13] = experiment: Bacteriostatic activity against methicillin-resistant Staphylococcus aureus S22 at 0.5 times MIC measured up to 3 to 6 hrs by time kill analysis
# Klebsiella pneumoniae = experiment: Antibacterial activity against Klebsiella pneumoniae ATCC 27736 measured after overnight incubation by broth double-dilution method; method in brief: as §1
# [14] = system: Staphylococcus epidermidis; experiment: Antibacterial activity against Staphylococcus epidermidis ATCC 12228 measured after overnight incubation by broth double-dilution method; method in brief: as §2
# Staphylococcus aureus [15] = experiment: Antibacterial activity against methicillin-resistant Staphylococcus aureus NRS77 measured after overnight incubation by broth double-dilution method; method in brief: as §1
# Enterococcus = experiment: Antibacterial activity against Vancomycin-resistant Enterococcus measured after overnight incubation by broth double-dilution method; method in brief: as §1
# Staphylococcus aureus [16] = experiment: Antibacterial activity against methicillin-resistant Staphylococcus aureus USA100 measured after overnight incubation by broth double-dilution method; method in brief: as §1
# Staphylococcus aureus [17] = experiment: Antibacterial activity against methicillin-resistant Staphylococcus aureus USA200 measured after overnight incubation by broth double-dilution method; method in brief: as §1
# Staphylococcus aureus [18] = experiment: Antibacterial activity against methicillin-resistant Staphylococcus aureus S14 measured after overnight incubation by broth double-dilution method; method in brief: as §1
# Staphylococcus aureus [19] = experiment: Antibacterial activity against methicillin-resistant Staphylococcus aureus S22 using 1 10^6CFU/ml measured after overnight incubation by broth double-dilution method
# Staphylococcus aureus [20] = experiment: Antibacterial activity against methicillin-resistant Staphylococcus aureus G1 measured after overnight incubation by broth double-dilution method; method in brief: as §1
# Staphylococcus aureus [21] = experiment: Antibacterial activity against methicillin-sensitive Staphylococcus aureus ATCC 25923 measured after overnight incubation by broth double-dilution method; method in brief: as §1
# Staphylococcus aureus [22] = experiment: Antibacterial activity against methicillin-resistant Staphylococcus aureus C19 measured after overnight incubation by broth double-dilution method; method in brief: as §1
# Staphylococcus aureus [23] = experiment: Antibacterial activity against methicillin-resistant Staphylococcus aureus C1 measured after overnight incubation by broth double-dilution method; method in brief: as §1
# Staphylococcus aureus [24] = experiment: Antibacterial activity against methicillin-resistant Staphylococcus aureus USA300 measured after overnight incubation by broth double-dilution method; method in brief: as §1
# Staphylococcus aureus [25] = experiment: Antibacterial activity against methicillin-resistant Staphylococcus aureus USA600 measured after overnight incubation by broth double-dilution method; method in brief: as §1
# Staphylococcus aureus [26] = experiment: Antibacterial activity against methicillin-resistant Staphylococcus aureus G6 measured after overnight incubation by broth double-dilution method; method in brief: as §1
# Staphylococcus aureus [27] = experiment: Antibacterial activity against methicillin-resistant Staphylococcus aureus G14 measured after overnight incubation by broth double-dilution method; method in brief: as §1
# Staphylococcus aureus [28] = experiment: Antibacterial activity against methicillin-resistant Staphylococcus aureus S24 measured after overnight incubation by broth double-dilution method; method in brief: as §1
# Staphylococcus aureus [29] = experiment: Antibacterial activity against methicillin-resistant Staphylococcus aureus 2 measured after overnight incubation by broth double-dilution method; method in brief: as §1
# [30] = system: Mycolicibacterium smegmatis; experiment: Antibacterial activity against Mycobacterium smegmatis MC2-155 measured after overnight incubation by broth double-dilution method; settings: str. MC2 155; method in brief: as §1
# Staphylococcus aureus [31] = experiment: Antibacterial activity against methicillin-resistant Staphylococcus aureus S22 measured after overnight incubation by broth double-dilution method; method in brief: as §1
# Acinetobacter baumannii = experiment: Antibacterial activity against Acinetobacter baumannii ATCC 19606 measured after overnight incubation by broth double-dilution method; method in brief: as §2
# Enterococcus faecalis [32] = experiment: Antibacterial activity against Enterococcus faecalis ATCC 29212 measured after overnight incubation by broth double-dilution method; method in brief: as §2
# Enterococcus faecium = experiment: Antibacterial activity against Enterococcus faecium BM4105-RF measured after overnight incubation by broth double-dilution method; method in brief: as §1
# Staphylococcus aureus [33] = experiment: Antibacterial activity against methicillin-resistant Staphylococcus aureus C7 measured after overnight incubation by broth double-dilution method; method in brief: as §1
# Staphylococcus aureus [34] = experiment: Antibacterial activity against methicillin-resistant Staphylococcus aureus C16 measured after overnight incubation by broth double-dilution method; method in brief: as §1
# Salmonella enterica = experiment: Antibacterial activity against Salmonella enterica ATCC 14028 measured after overnight incubation by broth double-dilution method; method in brief: as §2
# [35] = system: Staphylococcus epidermidis; experiment: Antibacterial activity against Staphylococcus epidermidis ATCC 35984 measured after overnight incubation by broth double-dilution method; settings: RP62A; method in brief: as §2
# Listeria monocytogenes = experiment: Antibacterial activity against Listeria monocytogenes ATCC 19115 measured after overnight incubation by broth double-dilution method; method in brief: as §2
# Enterococcus faecalis [36] = experiment: Antibacterial activity against Enterococcus faecalis ATCC 49533 measured after overnight incubation by broth double-dilution method; method in brief: as §2
smiles,measurement,setting,value
NCC[C@H](O)C(=O)N[C@@H]1C[C@H](N)[C@@H](O[C@H]2O[C@H](CN)[C@@H](O)[C@H](O)[C@H]2O)[C@H](O)[C@H]1O[C@H]1O[C@H](CO)[C@@H](O)[C@H](N)[C@H]1O [AMIKACIN],MIC,Staphylococcus aureus [1],31.3 µg/mL
same,MIC,Staphylococcus aureus [2],15.6 µg/mL
same,MIC,Staphylococcus aureus [3],62.5 µg/mL
same,MIC,Staphylococcus aureus [4],31.3 µg/mL
same,MIC,Staphylococcus aureus [5],2 µg/mL
same,MIC,Pseudomonas aeruginosa,31.3 µg/mL
same,MIC,Enterobacter cloacae,1 µg/mL
same,MIC,Staphylococcus aureus [6],31.3 µg/mL
same,MIC,Staphylococcus aureus [7],15.6 µg/mL
same,MIC,Staphylococcus aureus [8],31.3 µg/mL
same,MIC,Staphylococcus aureus [9],62.5 µg/mL
same,MIC,Staphylococcus aureus [10],31.3 µg/mL
same,MIC,Staphylococcus aureus [11],2 µg/mL
same,Activity,Staphylococcus aureus [12],Active
same,MIC,Escherichia coli,2 µg/mL
same,Activity,Staphylococcus aureus [13],Active
same,MIC,Klebsiella pneumoniae,1 µg/mL
same,MIC,[14],31.3 µg/mL
same,MIC,Staphylococcus aureus [15],0.5 µg/mL
same,MIC,Enterococcus,62.5 µg/mL
same,MIC,Staphylococcus aureus [16],62.5 µg/mL
same,MIC,Staphylococcus aureus [17],62.5 µg/mL
same,MIC,Staphylococcus aureus [18],7.8 µg/mL
same,Activity,Staphylococcus aureus [19],Active
same,MIC,Staphylococcus aureus [20],31.3 µg/mL
same,MIC,Staphylococcus aureus [21],≤ 0.25 µg/mL
same,MIC,Staphylococcus aureus [22],3.9 µg/mL
same,MIC,Staphylococcus aureus [23],2 µg/mL
same,MIC,Staphylococcus aureus [24],62.5 µg/mL
same,MIC,Staphylococcus aureus [25],62.5 µg/mL
same,MIC,Staphylococcus aureus [26],15.6 µg/mL
same,MIC,Staphylococcus aureus [27],31.3 µg/mL
same,MIC,Staphylococcus aureus [28],31.3 µg/mL
same,MIC,Staphylococcus aureus [29],3.9 µg/mL
same,MIC,[30],≤ 0.25 µg/mL
same,MIC,Staphylococcus aureus [31],7.8 µg/mL
same,MIC,Acinetobacter baumannii,7.8 µg/mL
same,MIC,Enterococcus faecalis [32],125 µg/mL
same,MIC,Enterococcus faecium,125 µg/mL
same,MIC,Staphylococcus aureus [33],7.8 µg/mL
same,MIC,Staphylococcus aureus [34],31.3 µg/mL
same,MIC,Salmonella enterica,7.8 µg/mL
same,MIC,[35],15.6 µg/mL
same,MIC,Listeria monocytogenes,3.9 µg/mL
same,MIC,Enterococcus faecalis [36],> 125 µg/mL
